Laboratory results published in ChEMBL document CHEMBL1147666, “Fluorinated amphiphilic amino acid derivatives as antioxidant carriers: a new class of protective agents” (J Med Chem, 2006).

Tests used:
[1] = system: Radical scavenging activity; assay: Hydroxyl radical scavenging activity by ABTS competition assay per 30 mins at 1 umol/mL; type: functional
How it was run: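 Fenton-initiated ABTS cation radical formation in distilled water adjusted to pH 5.0. Mix: ABTS 1 mM and FeSO4 0.5 mM (stock), test compound 1 mM in DMSO, 10% final DMSO in vehicle controls. Started by adding H2O2 10 mM (stock). Read at 420 nm every minute for 30 min. Output is quenched ABTS•+ in nmol/30 min, mean ± SEM, N = 10.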

[2] = system: Radical scavenging activity; assay: Radical reducing potency by ABTS cation radical reduction assay per 30 mins at […]; type: functional
How it was run: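 ABTS cation radical reduction assay (modified Re et al.). Assay ABTS•+ 105 µM, test compound 0.5 mM final. Started by adding the test agent. Read every minute at 420 nm for 30 min. DMSO vehicle controls at 2.5% final. Output is reduced ABTS•+ in nmol/30 min, mean ± SEM, N = 10.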

[3] = system: Rotifers; assay: Viability of rotifers against doxorubicin toxicity at 10 uM; type: organism-based; conditions: Rotifera; read-out: Activity
How it was run: (§1)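 Whole rotifers of defined, uniform age from one stock culture; standardized viability assay. Animals exposed 24 h to oxidotoxin (hydrogen peroxide or doxorubicin) at 200 µM together with antioxidant at 10 µM. Vehicle-only controls run in parallel. Read-out is % viable organisms, mean ± SEM, N = 10; ANOVA with Bonferroni t-test vs vehicle.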

[4] = system: Rotifers; assay: Viability of rotifers against hydrogen peroxide toxicity at 10 uM; type: organism-based; conditions: Rotifera; read-out: Activity; how it was run: as §1
[5] = system: Mixed cortical cells; assay: Inhibition of doxorubicin-induced death of mixed cortical cells of E15 Sprague-Dawley rat embryo at 10 uM; type: functional; conditions: Mixed cortical cell
How it was run: (§2)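 Primary mixed cortical cultures from E15 Sprague-Dawley rat embryos, exposed 24 h to oxidotoxin (hydrogen peroxide, peroxynitrite or doxorubicin, 200 µM) plus antioxidant at 10 µM. Cell death measured by trypan blue absorbance at 590 nm. Reported as % inhibition of trypan blue absorbance versus vehicle, mean ± SEM, N = 10.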

[6] = system: Mixed cortical cells; assay: Inhibition of peroxynitrite-induced death of mixed cortical cells of E15 Sprague-Dawley rat embryo at 10 uM; type: functional; conditions: Mixed cortical cell; how it was run: as §2
[7] = system: Mixed cortical cells; assay: Inhibition of hydrogen peroxide-induced death of mixed cortical cells of E15 Sprague-Dawley rat embryo at 10 uM; type: functional; conditions: Mixed cortical cell; how it was run: as §2

## Cc1c(C)c2c(c(C)c1O)CCC(C)(C(=O)O)O2 (configuration not stated) [TROLOX]
[1]
  Activity: 87.3 nM
[2]
  Activity: 93.4 nM
[3]
  survival at 10 µM: 13.1%
[4]
  survival at 10 µM: 13%
[5]
  inhibition at 10 µM: 15.5%
[6]
  inhibition at 10 µM: 16.8%
[7]
  inhibition at 10 µM: 22.2%

## CC(C)(C)/[N+]([O-])=C/c1ccccc1
[1]
  Activity: 18.2 nM
[2]
  Activity: 7.8 nM
[3]
  survival at 10 µM: 18.7%
[4]
  survival at 10 µM: 25.6%
[5]
  inhibition at 10 µM: 24.2%
[6]
  inhibition at 10 µM: 20.6%
[7]
  inhibition at 10 µM: 25%

## O=C(O)CCCCC1CCSS1 (stereo not drawn) [LIPOIC ACID, ALPHA]
[2]
  Activity: 44.1 nM
[3]
  survival at 10 µM: 13.3%
[4]
  survival at 10 µM: 14.1%
[5]
  inhibition at 10 µM: 14.8%
[6]
  inhibition at 10 µM: 13.1%
[7]
  inhibition at 10 µM: 15.1%

## O=C(O)CCc1c[nH]c2ccccc12
[1]
  Activity: 95.7 nM
[2]
  Activity: 96.5 nM
[3]
  survival at 10 µM: 53.8%
[4]
  survival at 10 µM: 67.9%
[5]
  inhibition at 10 µM: 76.1%
[6]
  inhibition at 10 µM: 83.8%
[7]
  inhibition at 10 µM: 87.7%
